From ChEMBL document CHEMBL1138753, “Synthesis and biological activity of analogues of the antimicrotubule agent N,beta,beta-trimethyl-L-phenylalanyl-N(1)-[(1S,2E)-3-carboxy-1-isopropylbut-2-enyl]- N(1),3-dimethyl-L-valinamide (HTI-286)” (J Med Chem, 2004)

Key:
KB [1] = assay: Concentration required to inhibit tumor cell growth in KB-V1 cells; assay type: functional, cell-based; conditions: Homo sapiens
In short: (§1)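 Cytotoxicity was measured in paclitaxel-sensitive KB-3-1 cells and in KB-8-5 and KB-V1 cells, which express moderate and high P-glycoprotein respectively. Result is the average IC50 (nM) ± SEM; SEM is omitted where it is below 10% of the average.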

[2] = Concentration required to inhibit tumor cell growth in KB-3-1 cells; assay type: functional, cell-based, Homo sapiens; conditions: Homo sapiens, KB 3-1; in short: as §1
Tubulin beta-1 chain [3] = molecular target: T1, Tubulin beta-1 chain (Homo sapiens, UniProt Q9H4B7); assay: Percent inhibition of tubulin polymerization at 0.3 uM concentration; assay type: functional
T1 sequence (Q9H4B7 whole entry): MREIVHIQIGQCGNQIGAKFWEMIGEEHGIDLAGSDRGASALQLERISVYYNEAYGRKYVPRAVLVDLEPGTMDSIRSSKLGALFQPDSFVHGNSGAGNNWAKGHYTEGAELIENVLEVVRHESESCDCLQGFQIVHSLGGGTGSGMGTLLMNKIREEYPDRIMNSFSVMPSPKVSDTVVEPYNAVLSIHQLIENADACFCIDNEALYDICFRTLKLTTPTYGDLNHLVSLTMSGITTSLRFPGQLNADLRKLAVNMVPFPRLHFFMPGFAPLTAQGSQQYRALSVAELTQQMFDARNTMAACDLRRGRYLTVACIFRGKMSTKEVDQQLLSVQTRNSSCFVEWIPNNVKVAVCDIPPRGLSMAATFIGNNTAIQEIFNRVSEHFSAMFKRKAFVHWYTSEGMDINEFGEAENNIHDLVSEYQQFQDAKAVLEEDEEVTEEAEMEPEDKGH

NCI-H1299 = assay: Inhibitory concentration against NCI-H1299 cells was evaluated; assay type: functional, cell-based; conditions: Homo sapiens
In short: (§2)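 Cytotoxicity panel covered tumor lines differing in P-glycoprotein expression. Lox melanoma and KM20 have none; NCI-H1299, HCT-15 and S1 express it. Result is the average IC50 (nM) ± SEM.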

LOX IMVI = assay: Inhibitory concentration against Lox melanoma cells; assay type: functional, cell-based; conditions: Homo sapiens; in short: as §2
[4] = Inhibitory concentration against KM20 cells was evaluated; assay type: functional, cell-based, Homo sapiens; in short: as §2
HCT-15 = assay: Inhibitory concentration against HCT-15 cells was evaluated; assay type: functional, cell-based; conditions: Homo sapiens; in short: as §2
Tubulin beta-1 chain [5] = molecular target: T1, Tubulin beta-1 chain; assay: Binding affinity towards tubulin
Mus musculus [6] = assay: Minimum effective dose was evaluated in lox melanoma human tumor graft model in athymic mice when administered intravenously; conditions: iv, read-out: MED
KB [7] = assay: Concentration required to inhibit tumor cell growth in KB-8-5 cells; assay type: functional, cell-based, Homo sapiens; conditions: Homo sapiens, KB; in short: as §1
[8] = Inhibitory concentration against S1 cells was evaluated; assay type: functional, cell-based; in short: as §2
Mus musculus [9] = assay: Minimum tolerated dose was evaluated in lox melanoma human tumor graft model in athymic mice when administered intravenously

| SMILES | IC50 (KB [1]) [µM] | IC50 [2] [µM] | inhibition (Tubulin beta-1 chain [3]) [%] | IC50 (NCI-H1299) [µM] | IC50 (LOX IMVI) [µM] | IC50 [4] [µM] | IC50 (HCT-15) [µM] | Kd (Tubulin beta-1 chain [5]) [µM] | minimal effective dose (Mus musculus [6]) [mg/kg] | IC50 (KB [7]) [µM] | IC50 [8] [µM] | MTD (Mus musculus [9]) [mg/kg] |
| --- | --- | --- | --- | --- | --- | --- | --- | --- | --- | --- | --- | --- |
| CN[C@H](C(=O)N[C@H](C(=O)N(C)[C@H](/C=C(\C)C(=O)O)C(C)C)C(C)(C)SC)C(C)(C)c1ccccc1 | 0.303 | 0.0027 | 76 | 0.0158 | 0.003 | 0.006 | 0.0186 | 0.7 | 0.5 | 0.0071 |  |  |
| CN[C@H](C(=O)N[C@H](C(=O)N(C)[C@H](C[C@@H](C)C(=O)O)C(C)C)C(C)(C)C)C(C)(C)c1ccccc1 | 1.32 | 0.0085 | 99 |  |  |  |  | 4 |  | 0.0191 |  |  |
| CN[C@H](C(=O)N[C@H](C(=O)N(C)[C@H](/C=C(\C)C(=O)N1CCOCC1)C(C)C)C(C)(C)C)C(C)(C)c1ccccc1 | 1.19 | 0.042 | 69 |  |  |  |  |  | 3 | 0.075 |  |  |
| CN[C@H](C(=O)N[C@H](C(=O)N(C)[C@H](/C=C(\C)C(=O)O)C(C)C)C(C)(C)C)C(C)(C)C1CCCCC1 | 0.155 | 0.0039 | 93 |  |  |  |  | 1.2 | 1 | 0.0057 |  |  |
| CN[C@H](C(=O)N[C@H](C(=O)N[C@H](/C=C(\C)C(=O)O)C(C)C)C(C)(C)C)C(C)(C)c1ccccc1 | > 3 | 0.043 | 79 | 0.054 | 0.023 |  | 0.204 |  |  | 0.13 |  |  |
| CCCC[C@@H](/C=C(\C)C(=O)O)N(C)C(=O)[C@@H](NC(=O)[C@@H](NC)C(C)(C)c1ccccc1)C(C)(C)C | > 3 | 0.036 | 52 | 0.268 |  | 0.053 |  |  |  | 0.078 |  |  |
| C/C(=C\[C@H](C(C)C)N(C)C(=O)[C@@H](NC(=O)[C@@H](N1CCCC1)C(C)(C)c1ccccc1)C(C)(C)C)C(=O)O | > 3 | 0.075 | 83 |  |  |  |  |  |  | 0.158 |  |  |
| CN[C@H](C(=O)N[C@H](C(=O)N(C)[C@H](C[C@H](C)C(=O)O)C(C)C)C(C)(C)C)C(C)(C)c1ccccc1 | > 3 | 0.048 | 74 |  |  |  |  |  |  | 0.069 |  |  |
| C=CC[C@H](C(=O)N[C@H](C(=O)N(C)[C@H](/C=C(\C)C(=O)O)C(C)C)C(C)(C)C)C(C)(C)c1ccccc1 | > 6 | 1.15 | 63 |  |  |  |  |  |  | 1.2 |  |  |
| C/C(=C\[C@H](C(C)C)N(C)C(=O)[C@@H](NC(=O)[C@H](C(C)(C)c1ccccc1)S(C)(=O)=O)C(C)(C)C)C(=O)O | > 3 | 1.75 | 80 |  |  |  |  |  |  | 2.11 |  |  |
| CN[C@H](C(=O)N[C@H](C(=O)N(C)[C@H](/C=C(\C)C(=O)NCCc1ccccc1)C(C)C)C(C)(C)C)C(C)(C)c1ccccc1 | 1.77 | 0.163 | 72 |  |  |  |  |  |  | 0.226 |  |  |
| C/C(=C\[C@H](C(C)C)N(C)C(=O)[C@@H](NC(=O)[C@@H](NCCO)C(C)(C)c1ccccc1)C(C)(C)C)C(=O)O | > 3 | 0.183 | 90 |  |  |  |  |  |  | 0.616 |  |  |
| CS[C@@H](C(=O)N[C@H](C(=O)N(C)[C@H](/C=C(\C)C(=O)O)C(C)C)C(C)(C)C)C(C)(C)c1ccccc1 | > 6 | 0.691 | 79 |  |  |  |  |  |  | 1.15 |  |  |
| CNC(=O)/C(C)=C/[C@H](C(C)C)N(C)C(=O)[C@@H](NC(=O)[C@@H](NC)C(C)(C)c1ccccc1)C(C)(C)C | 1.59 | 0.068 | 78 | 0.09 |  |  | 0.0255 |  |  | 0.129 | 0.657 |  |
| CN[C@H](C(=O)N[C@H](C(=O)N(C)[C@H](/C=C(\C)C(=O)O)C(C)C)C(C)C)C(C)(C)c1ccccc1 | 0.288 | 0.0052 | 78 |  |  |  |  |  | 0.7 | 0.011 |  | >3 |
| C/C(=C\[C@H](C(C)C)N(C)C(=O)[C@@H](NC(=O)[C@@H](N(C)CCO)C(C)(C)c1ccccc1)C(C)(C)C)C(=O)O | > 3 | 0.045 | 72 |  |  |  |  | 1 |  | 0.062 |  |  |
| CN[C@H](C(=O)N[C@H](C(=O)N(C)[C@H](/C=C(\C)C(=O)N1CCN(C)CC1)C(C)C)C(C)(C)C)C(C)(C)c1ccccc1 | 2.33 | 0.033 | 69 |  |  |  |  |  | 3 | 0.06 |  | 15 |
| CC/C(=C\[C@H](C(C)C)N(C)C(=O)[C@@H](NC(=O)[C@@H](NC)C(C)(C)c1ccccc1)C(C)(C)C)C(=O)O | 0.513 | 0.0054 | 83 | 0.0193 | 0.0063 | 0.0066 | 0.0208 |  | 2 | 0.014 |  |  |
| C/C(=C\[C@H](C(C)C)N(C)C(=O)[C@@H](NC(=O)[C@@H](N(C)C)C(C)(C)c1ccccc1)C(C)(C)C)C(=O)O | 0.116 | 0.0016 | 93 |  |  |  |  |  | 1 | 0.0037 |  |  |
| CN[C@H](C(=O)N[C@H](C(=O)N(C)[C@H](/C=C(\C)C(=O)N1CCN(Cc2ccccc2)CC1)C(C)C)C(C)(C)C)C(C)(C)c1ccccc1 | 0.366 | 0.015 | 29 |  |  |  |  |  |  | 0.022 |  |  |
| CN[C@H](C(=O)N[C@H](C(=O)N(C)[C@H](/C=C(\C)C(=O)O)C(C)C)C(C)(C)C)C1(c2ccccc2)CCCCC1 | > 3 | 0.204 | 5 |  |  |  |  |  |  | 0.363 |  |  |
| CN[C@H](C(=O)N[C@H](C(=O)N(C)[C@H](/C=C(\C)C(=O)O)C(C)C)C(C)(C)C)C(C)(C)O | > 3 | 0.151 | 40 |  |  |  |  |  |  | 0.293 |  |  |
| CC[C@H](C(=O)N[C@H](C(=O)N(C)[C@H](/C=C(\C)C(=O)O)C(C)C)C(C)(C)C)C(C)(C)c1ccccc1 | 5.25 | 0.912 | 54 |  |  |  |  |  |  | 1.2 |  |  |
| CN[C@H](C(=O)N[C@H](C(=O)N(C)[C@H](/C=C(\C)C(=O)O)C(C)C)C(C)(C)C)C1(c2ccccc2)CCCC1 | 2.67 | 0.059 | 77 |  |  |  |  |  |  | 0.063 |  |  |
| CN[C@H](C(=O)N[C@H](C(=O)N(C)[C@H](/C=C(\C)C(=O)O)C(C)C)C(C)(C)C)C1(c2ccccc2)CC1 | 1.66 | 0.027 | 99 |  |  |  |  |  |  | 0.057 |  |  |
| CN[C@H](C(=O)N[C@H](C(=O)N(C)[C@H](/C=C(\C)C(=O)NO)C(C)C)C(C)(C)C)C(C)(C)c1ccccc1 | > 3 | 0.039 | 75 |  |  |  |  |  |  | 0.227 |  |  |
| CCOC(=O)/C(C)=C/[C@H](C(C)C)N(C)C(=O)[C@@H](NC(=O)[C@@H](NC)C(C)(C)c1ccccc1)C(C)(C)C | 1.87 | 0.034 | 97 | 0.1 | 0.0139 |  | 0.575 | 4 | 0.4 | 0.499 |  |  |
| C/C(=C\[C@H](C(C)C)N(C)C(=O)[C@@H](NC(=O)[C@@H](NCc1ccccc1)C(C)(C)c1ccccc1)C(C)(C)C)C(=O)O | > 3 | 1.79 | 55 |  |  |  |  |  |  | 1.88 |  |  |
